Assay [1] has as its target T1, Inosine-5'-monophosphate dehydrogenase 2 (Homo sapiens, UniProt P12268). The assay is described as follows: Inhibitory activity of compound was evaluated against the Inosine-5'-monophosphate dehydrogenase 2. Summed up: (§1)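 Human type II IMPDH expressed in and purified from E. coli, used at 40 nM. Buffer was 0.1 M Tris, 0.1 M KCl, 3 mM EDTA pH 8.0 with 2 mM DTT and 400 µM IMP. Compounds were added from DMSO (final 2.5%), and the reaction was started with NAD (final 400 µM). After 2 h at 25 °C, NADH absorbance was read at 340 nm. IC50 was taken from a four-parameter logistic fit.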

In assay [2] the test system is CCRF-CEM. The assay is described as follows: Inhibition of human T-lymphoblast CEM cell (ATCC) proliferation; At this concentration no inhibition was observed. In kind it is functional, cell-based.
For assay [3], the system named is CCRF-CEM. The assay is described as follows: The human T-lymphoblast CEM cell (ATCC) proliferation inhibitory activity was determined. It is filed as functional, cell-based. In a few lines:
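CEM human T-lymphoblasts were grown in RPMI 1640 with 10% heat-inactivated FBS and penicillin/streptomycin, then seeded at 3000 cells/well with 0.5% DMSO. Compounds were tested in triplicate, top final concentration 10 uM, in 3-fold serial dilutions, for 72 h at 5% CO2. Viability was read by Alamar Blue (10% v/v, final 5 h), fluorescence ex/em 530/590 nm.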

Assay [4] addresses Inosine-5'-monophosphate dehydrogenase 1 (Homo sapiens, UniProt P20839). The assay is described as follows: Inhibitory activity of compound was evaluated against the Inosine-5'-monophosphate dehydrogenase 1.
Assay [5] concerns the target T1, Inosine-5'-monophosphate dehydrogenase 2. The experiment in a line: Inhibitory activity of compound was evaluated against the inosine monophosphate dehydrogenase -II (IMPDH-II) enzyme. Summed up:
as §1

The text below walks through data of ChEMBL document CHEMBL1135864, “Novel amide-based inhibitors of inosine 5'-monophosphate dehydrogenase” (Bioorg Med Chem Lett, 2002).

The structures appear in SMILES notation.

As usually defined, the IC50 is the concentration at which inhibition is half-maximal. Higher therefore signals weaker potency.

Sequence of Inosine-5'-monophosphate dehydrogenase 1 (P20839 whole entry): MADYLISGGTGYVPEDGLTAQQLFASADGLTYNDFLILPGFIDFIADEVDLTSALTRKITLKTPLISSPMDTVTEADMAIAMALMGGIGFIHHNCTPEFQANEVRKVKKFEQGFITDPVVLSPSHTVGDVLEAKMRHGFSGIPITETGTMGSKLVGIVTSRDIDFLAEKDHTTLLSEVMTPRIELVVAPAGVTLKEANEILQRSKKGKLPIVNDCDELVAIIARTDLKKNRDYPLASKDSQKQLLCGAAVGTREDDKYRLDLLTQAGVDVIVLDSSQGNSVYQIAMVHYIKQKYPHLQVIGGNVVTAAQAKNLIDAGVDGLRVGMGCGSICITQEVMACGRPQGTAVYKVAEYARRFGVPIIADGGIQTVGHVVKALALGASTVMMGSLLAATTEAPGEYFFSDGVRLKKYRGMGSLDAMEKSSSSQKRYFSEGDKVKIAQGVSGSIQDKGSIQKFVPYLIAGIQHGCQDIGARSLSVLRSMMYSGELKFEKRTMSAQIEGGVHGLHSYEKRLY

For the compound `COc1cc(NC(=O)/C=C/c2ccc(Cl)cc2)ccc1-c1cnco1`, the values for the IC50 (in assay [1]; in the assay with CCRF-CEM [2]) were 230 nM and over 1000 nM, respectively.
On the same counts, the results for `COc1cc(NC(=O)/C=C/c2ccc(F)cc2)ccc1-c1cnco1` are 120 nM and over 1000 nM.
With `COc1cc(NC(=O)c2cc(C)c(C)o2)ccc1-c1cnco1`, the values for the half-maximal inhibitory concentration (IC50) (in assay [1]; with CCRF-CEM [2]) were 540 nM and over 1000 nM, respectively.
The like results for `COc1cc(NC(=O)/C=C/c2c(C)cc(F)cc2C)ccc1-c1cnco1` were, in that order, 75 nM and over 1000 nM.
Regarding `COc1cc(NC(=O)/C=C/c2ccc3ccccc3n2)ccc1-c1cnco1`, the IC50 is 630 nM in assay [1] and over 1000 nM with CCRF-CEM [2].
As for `COc1cc(NC(=O)c2[nH]nc3ccccc23)ccc1-c1cnco1`, the IC50 (in assay [1]; with CCRF-CEM [2]) was over 1000 nM each time.
For `COc1cc(NC(=O)/C=C/c2cccnc2)ccc1-c1cnco1`, the IC50 is 210 nM in assay [1] and over 1000 nM in the assay with CCRF-CEM [2].
The like results for `COc1cc(NC(=O)c2occc2C)ccc1-c1cnco1` were, in that order, over 1000 nM and over 1000 nM.
Regarding `COc1ccccc1/C=C/C(=O)Nc1ccc(-c2cnco2)c(OC)c1`, the figures for the IC50 (in assay [1]; with CCRF-CEM [2]) were 110 nM and over 1000 nM, respectively.
Consider `COc1cc(NC(=O)/C=C/c2cccc(C)c2)ccc1-c1cnco1`, for which the concentration for half-maximal inhibition (IC50) in assay [1] is 590 nM; in the assay with CCRF-CEM [2], over 1000 nM.
For `COc1cc(NC(=O)c2cc3ccccc3s2)ccc1-c1cnco1`, the IC50 in assay [1] was 170 nM; in the assay on CCRF-CEM [2] it was over 1000 nM.
Take `COc1cc(NC(=O)c2ccc3c(c2)OCO3)ccc1-c1cnco1`: the half-maximal inhibitory concentration (IC50) in assay [1] was 330 nM; in the assay on CCRF-CEM [2] it was over 1000 nM.
Regarding `COc1cc(NC(=O)c2cc3ccccc3n2C)ccc1-c1cnco1`, the concentration for half-maximal inhibition (IC50) turned out to be 130 nM in assay [1] and 7.7 µM in the assay with CCRF-CEM [3].
On to `COc1cc(NC(=O)/C=C/c2cccc(Cl)c2)ccc1-c1cnco1`, for which the IC50 in assay [1] was 300 nM; in the assay on CCRF-CEM [2], over 1000 nM.
With `COc1cc(NC(=O)c2ccc(C)c(C)c2)ccc1-c1cnco1`, the IC50 in assay [1] is 260 nM; with CCRF-CEM [2] it was over 1000 nM.
The like results for `COc1cc(NC(=O)Cc2ccccc2)ccc1-c1cnco1` were, in that order, 970 nM and over 1000 nM.
Consider `COc1cc(NC(=O)/C=C/c2ccccc2Cl)ccc1-c1cnco1`, for which the half-maximal inhibitory concentration (IC50) in assay [1] was 60 nM; in the assay on CCRF-CEM [2], over 1000 nM.
As to `COc1cc(NC(=O)/C=C/c2cccc(F)c2)ccc1-c1cnco1`, the IC50 in assay [1] is 200 nM; with CCRF-CEM [2], over 1000 nM.
Turning to `COc1cc(NC(=O)/C=C/c2cccs2)ccc1-c1cnco1`, the values for the half-inhibitory concentration (IC50) (in assay [1]; in the assay with CCRF-CEM [2]) were 66 nM and over 1000 nM, respectively.
Regarding `COc1cc(NC(=O)/C=C/c2ccco2)ccc1-c1cnco1`, the IC50 came to 28 nM in assay [1] and 6.6 µM with CCRF-CEM [3].
In the assay with CCRF-CEM [2], `COc1cc(NC(=O)Nc2cccc(C)c2)ccc1-c1cnco1` gave an IC50 of over 1000 nM.
For the compound `COc1cc(NC(=O)c2cccn2C)ccc1-c1cnco1`, the IC50 in assay [1] was 890 nM; in the assay on CCRF-CEM [2], over 1000 nM.
`COc1cc(NC(=O)c2ccc(C)s2)ccc1-c1cnco1`: the IC50 in assay [1] was 110 nM; in the assay with CCRF-CEM [3], 8.8 µM.
In the case of `COc1cc(NC(=O)/C=C/c2ccccc2F)ccc1-c1cnco1`, the IC50 in assay [1] is 740 nM; with CCRF-CEM [2] it was over 1000 nM.
For `COc1cc(NC(=O)c2cc3ccccc3[nH]2)ccc1-c1cnco1`, the concentration for half-maximal inhibition (IC50) in assay [4] was over 1000 nM; in assay [1], 110 nM; with CCRF-CEM [2] it was over 1000 nM.
With `COc1cc(NC(=O)c2cc3ccccn3c2)ccc1-c1cnco1`, the IC50 is 140 nM in assay [1] and over 1000 nM with CCRF-CEM [2].
As to `COc1cc(NC(=O)/C=C/c2ccc(C)cc2)ccc1-c1cnco1`, the values for the IC50 (in assay [1]; with CCRF-CEM [2]) were 210 nM and over 1000 nM, respectively.
On to `COc1cc(NC(=O)c2cc3ccccc3o2)ccc1-c1cnco1`, for which the IC50 in assay [1] is 210 nM; with CCRF-CEM [2], over 1000 nM.
Turning to `COc1cc(NC(=O)c2ccc(-c3ccccn3)s2)ccc1-c1cnco1`, the IC50 in assay [1] is 870 nM; with CCRF-CEM [2], over 1000 nM.
The like results for `COc1cc(NC(=O)c2cccs2)ccc1-c1cnco1` were, in that order, 810 nM and over 1000 nM.
As to `COc1cc(NC(=O)c2ccc(C(C)(C)C)o2)ccc1-c1cnco1`, the IC50 was 130 nM in assay [1] and over 1000 nM in the assay with CCRF-CEM [2].
On to `COc1cc(NC(=O)c2c[nH]c3ccccc23)ccc1-c1cnco1`, for which the results for the IC50 (in assay [1]; in the assay with CCRF-CEM [2]) were over 3000 nM and over 1000 nM, respectively.
In the case of `COc1cc(NC(=O)/C=C/c2ccncc2)ccc1-c1cnco1`, the IC50 amounted to 57 nM in assay [1] and 8.7 µM in the assay with CCRF-CEM [3].
On to `COc1cc(NC(=O)c2ccco2)ccc1-c1cnco1`, for which the half-maximal inhibitory concentration (IC50) in assay [1] is 2500 nM; in the assay with CCRF-CEM [2], over 1000 nM.
The like results for `COc1cc(NC(=O)/C=C/c2c[nH]c3ccccc23)ccc1-c1cnco1` were, in that order, 410 nM and over 1000 nM.
Take `COc1ccccc1/C=C\C(=O)Nc1ccc(-c2cnco2)c(OC)c1`: the figures for the IC50 (in assay [1]; in the assay on CCRF-CEM [2]) were 960 nM and over 1000 nM, respectively.
In the case of `COc1cc(NC(=O)/C=C/c2ccccc2C)ccc1-c1cnco1`, the concentration for half-maximal inhibition (IC50) in assay [1] is 35 nM; in the assay with CCRF-CEM [2], over 1000 nM.
For `COc1cc(NC(=O)/C=C/c2ccccc2)ccc1-c1cnco1`, the IC50 in assay [1] is 73 nM; with CCRF-CEM [2], over 1000 nM.
With `COc1cc(NC(=O)c2ccccc2)ccc1-c1cnco1`, the values for the 50% inhibitory concentration (IC50) (in assay [5]; in the assay on CCRF-CEM [2]) were 630 nM and over 1000 nM, respectively.
As for `COc1cc(NC(=O)c2ccc3[nH]ccc3c2)ccc1-c1cnco1`, the IC50 in assay [1] was 630 nM; with CCRF-CEM [2], over 1000 nM.
